Most compounds without a hit are left out; they make up all but 1.3% or so of the library.
Tn7 DDE FP: disrupts Tn7 cyclic peptide binding to fibrin D-Dimer-E complex; P02675; FP displacement of FITC-Tn7 peptide from fibrin DD(E); 0% = median of compound wells per plate; inhibition, % at 8.3 µM; 370,000 tested, 0.13% active; AID 720508;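 active means inhibition above the mean of compounds falling within the control limits plus 3 SD of them, cut at about 14% in these data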;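 further: 0% = plate median of compound wells and 100% = 10 µM Aha-Tn7 peptide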
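system = human fibrin DD(E) protein | quantity = DD(E) 2 µM final | medium = Tris/NaCl/CaCl2 buffer, pH 7.8 | also added = labelled Tn7 tracer, 0.1 µM | compound dosing = single point at 8.3 µM | timing = compound with protein 10 min, then 3 h after probe, room temperature | signal = FP measurement | benchmarks = Aha-Tn7 high control | repeats = one replicate per compound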
HTRA1 inh: inhibitors of human serine peptidase HTRA1; Q92743; recombinant HTRA1, FP-rhodamine activity-based probe, fluorescence polarization; inhibition, % at 5.96 µM; 340,000 tested, 0.5% active; AID 504803; in the data active means inhibition above about 36%;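 further: 0% = enzyme with DMSO and 100% = wells lacking enzyme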
Target sequence (Q92743 whole entry, looked up): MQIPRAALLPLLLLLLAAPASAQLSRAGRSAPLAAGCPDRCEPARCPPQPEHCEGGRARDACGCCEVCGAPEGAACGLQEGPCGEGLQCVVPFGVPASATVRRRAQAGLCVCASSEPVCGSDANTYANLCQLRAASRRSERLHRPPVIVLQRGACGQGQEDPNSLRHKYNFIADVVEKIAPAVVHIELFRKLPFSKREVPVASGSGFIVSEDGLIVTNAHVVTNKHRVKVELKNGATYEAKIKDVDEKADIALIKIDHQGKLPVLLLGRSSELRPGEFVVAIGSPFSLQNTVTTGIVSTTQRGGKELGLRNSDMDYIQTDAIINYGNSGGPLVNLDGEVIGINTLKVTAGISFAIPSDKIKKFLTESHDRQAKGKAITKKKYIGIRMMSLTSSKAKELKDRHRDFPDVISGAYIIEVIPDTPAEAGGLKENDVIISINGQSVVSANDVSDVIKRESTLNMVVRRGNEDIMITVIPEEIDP
ABHD4 inh: inhibitors of mouse ABHD4; Q8VD66; purified mABHD4, FP-Rh probe fluorescence polarization; inhibition, % at 8.92 µM; 370,000 tested, 0.54% active; AID 720543;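 active means inhibition exceeding the mean over every tested compound plus 3 SD, cut at about 30% in these data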;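 further: 0% = plate median of compound wells and 100% = S159A mutant with DMSO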
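Doses – 8.92 µM, single dose · Material – wild-type mouse ABHD4 protein · Replication – single well per compound (singlicate) · Measure – percent inhibition of probe binding, normalized to plate controls · Schedule – 45 min compound pre-incubation plus 60 min probe step, 25 °C · Detection – fluorescence polarization with parallel and perpendicular emission, 525/598 nm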
Tn6 DDE FP: disrupts Tn6 cyclic peptide binding to fibrin D-Dimer-E complex. P02675. Fibrin DD(E) TRITC-Tn6 fluorescence polarization displacement. inhibition, % at 8.3 µM. 370,000 tested, 0.21% active;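 active means inhibition above a per-campaign cutoff: mean of compounds within control limits plus 3 SD, cut at about 15% in these data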;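 further: 0% = median of all compound wells on the plate and 100% = blocking peptide control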
TCR CD3 inh: human TCR-CD3 binding inhibition; TAMRA-labeled TCR probe fluorescence, biochemical; AID 651800; inhibition, % at 9.4 µM; 360,000 tested, 0.37% active;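 further: recombinant mutant TCR 2C K166C tagged with TAMRA read by polarization; 0% = receptor in buffer alone and 100% = receptor with positive control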
HTRA1 inh conf: HTRA1 (human) inhibition, confirmation; shares compounds with HTRA1 inh; recombinant HTRA1, FP-rhodamine activity-based probe, fluorescence polarization; inhibition, % at 5.96 µM; 1,600 tested, 66% active; AID 540248;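 active means mean inhibition over three repeats above a set limit taken from the earlier primary screen, cut at about 37% in these data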;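 further: 0% = HTRA1 with DMSO and 100% = wells lacking HTRA1; inhibitors block probe binding so polarization drops and inhibition rises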
BSA TAMRA ctr: counter-screen for TCR-CD3 interaction inhibitors: BSA probe | shares compounds with TCR CD3 inh | TAMRA-labeled BSA probe fluorescence counterscreen | inhibition, % at 9.4 µM | 1,200 tested, 10% active | AID 652035; in the data active means inhibition above about 23%;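 further: 0% = buffer low control and 100% = reference high control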
TCR-CD3 conf: TCR-CD3 interaction inhibition, confirmation. shares compounds with TCR CD3 inh. TAMRA-labeled TCR probe fluorescence binding assay. inhibition, % at 9.4 µM. 1,200 tested, 48% active. AID 652036
Tn6 DDE ctr: DD(E)-Tn6 binding inhibition, counter-screen | AID 720621 | Fibrin DD(E), TRITC-Tn6 fluorescence polarization displacement; 0% = median of compound wells, not DMSO | 680 tested, 2% active | inhibition, % at 8.3 µM | shares compounds with Tn6 DDE FP;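 active means inhibition above the mean of test compounds lying between the control limits plus 3 SD of those, cut at about 14% in these data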;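 further: 0% = median of compound wells and 100% = wells with Aha-Tn7 blocking peptide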
DDE Tn6 confirm: confirmation of inhibitors of Tn6 binding to human fibrin DD(E); AID 720631; inhibition, % at 8.3 µM; shares compounds with Tn6 DDE FP; FP displacement of TRITC-Tn6 peptide from DD(E); 0% = per-plate median of test wells; 680 tested, 10% active;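 active means inhibition above the mean of compounds lying within the control limits plus 3 SD, cut at about 16% in these data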;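 further: 100% = high control wells holding a competing inhibitor peptide at 10 µM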
mABHD4 conf: confirmation of mouse ABHD4 inhibitors. inhibition, % at 8.92 µM. purified mABHD4, FP-Rh probe fluorescence polarization. AID 720658. shares compounds with ABHD4 inh. 1,800 tested, 55% active;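 active means mean inhibition across replicates above the hit cutoff set in the primary screen, cut at about 30% in these data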;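 further: 0% = wild-type ABHD4 with DMSO and 100% = catalytically dead S159A mutant with DMSO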
An asterisk follows results filed as active; . = no result given; + = active, no number. Unless noted, no stated cut-off is given here; in the data, active means inhibition above about 19%; inactive means the rest.

SMILES	Tn7 DDE FP	HTRA1 inh	ABHD4 inh	Tn6 DDE FP	TCR CD3 inh	HTRA1 inh conf	mABHD4 conf	others
Cc1ccc(S(=O)(=O)NCc2ccc3c(c2)cc(C)n3C)cc1	-7	40*	60*	71*	42*	11	1	BSA TAMRA ctr=6;TCR-CD3 conf=6;Tn6 DDE ctr=4;DDE Tn6 confirm=-1
N#C/C(=C/c1ccc(O)c(O)c1)C(=O)NCc1ccc(Cl)cc1	0	81*	51*	4	4	87*	37*
Cc1ccc(SCc2cc(=O)c3c(=O)n(-c4ccccc4)[nH]c3[nH]2)cc1	-9	56*	54*	-4	2	8	35*
O=C(CC1Sc2ccccc2NC1=O)NCc1ccc(Cl)cc1 (stereo unspecified)	-5	7	0	-2	7	.	.
Cc1nc(C)c(-c2csc(Nc3ccc(N)cc3)n2)s1	2	34	9	1	-3	.	.
Cc1nc2c(ccc3nc(NC(=O)c4ccc5c(c4)OCCO5)sc32)s1	-1	-38	-10	6	-1	.	.
Oc1cc(CNC2CCCCC2)c(O)cc1CNC1CCCCC1	2	48*	38*	-4	6	64*	56*
Oc1ccccc1CNc1cccc2cccnc12	2	39*	47*	10	-8	5	-11
CCN(CCCNC(=O)c1cc2c(-c3cccc(OC)c3)nn(C)c2s1)Cc1ccccc1	1	-54	-9	4	1	.	.
c1cc2c3c(cccc3c1)NN=N2	-8	37*	33*	-6	-1	33	27
CCN=c1scc(-c2ccco2)n1/N=C/c1ccc(O)cc1	-7	16	20	-3	5	.	.
O=C(O)/C=C\C(=O)Nc1ccc(N2CCN(c3ccc(Cl)cc3)CC2)cc1	-8	44*	33*	1	21*	7	10	BSA TAMRA ctr=11;TCR-CD3 conf=8
CCCCNc1c(-c2cccc(SC(C)CC)c2)nc2ccc(Cl)cn12 (stereo unspecified)	-12	-1	9	0	2	.	.
O=C1NCCCc2c1oc1ccc(O)cc21	-2	-3	-5	-9	-2	.	.
COc1ccc(CC(=O)OCc2nnc(-c3ccccc3)o2)cc1	5	-2	2	0	2	.	.
Cc1cnc(NC(=O)NCC2CCCC(CNC(=O)Nc3ncc(C)s3)C2)s1 (stereo unspecified)	-9	-29	3	3	7	.	.
C[C@@H](NC(=O)/C(C#N)=C/c1ccc(O)c(O)c1)c1ccccc1	6	68*	54*	5	3	91*	28
Cc1c(-c2nc(-c3ccc(C(C)(C)C)cc3)no2)n(C)oc1=O	4	-1	-2	-3	-2	.	.
CC(=O)c1ccc(N(CC(=O)NC2CCCCC2)C(=O)CNC(=O)c2cccs2)cc1	0	-3	-5	0	-11	.	.
O=c1cc(-c2ccccc2)oc2cc(O)c(O)c(O)c12	-1	80*	52*	0	38*	85*	37*	BSA TAMRA ctr=-13;TCR-CD3 conf=24*
Cc1cc(C(F)F)n2ncc(C(=O)NCc3ccccc3F)c2n1	5	6	6	-4	-1	.	.
CN(CCC1CCOCC1)C(=O)CC1C(=O)NCCN1C/C=C/c1ccccc1 (stereo unspecified)	-2	5	1	4	4	.	.
COc1ccccc1C1C(C(=O)NCc2ccccc2)=C(C)Nc2ncnn21 (stereo unspecified)	4	-3	1	-1	-1	.	.
O=C(c1cc(O)c(O)c([N+](=O)[O-])c1)c1ccccc1F	6	48*	37*	-3	-2	63*	32*
CCOC(=O)c1c(-c2ccccc2)oc2ccc(O)c(CN(C)C)c12	6	3	2	0	4	.	.
SMILES	Tn7 DDE FP	HTRA1 inh	ABHD4 inh	Tn6 DDE FP	TCR CD3 inh	HTRA1 inh conf	mABHD4 conf	others
Cc1ccc(C(=O)/C=C\Nc2ccc(C)c(C)c2)cc1	0	-13	1	0	-4	.	.
O=c1cc(CSc2ccccc2)[nH]c2ccccc12	9	1	3	4	7	.	.
CNc1ccc(Br)cc(C(=O)/C=C/c2cccc(Cl)c2Cl)c1=O	-2	65*	42*	-5	7	33	35*
COc1cc(NC(=O)c2ccc3c(SCC(=O)O)c4c(nc3c2)CCCC4)cc(OC)c1OC	5	2	12	-1	2	.	.
CC1CCN(C2=C(NS(=O)(=O)c3ccc(Cl)cc3)C(=O)c3ccccc3C2=O)CC1	-4	10	17	2	10	.	.
CCOC(=O)N1CCN(Cc2nc(-c3cccc(Cl)c3)no2)CC1	-2	-4	-1	-8	-3	.	.
CC(C)N1CC2(CC(c3ccccc3F)=NO2)CN1C(=O)c1ccc(C(C)(C)C)cc1 (stereo unspecified)	-2	-25	6	-1	-9	.	.
O=C(O)[C@@H]1[C@H]2C[C@H]3c4[nH]c5ccccc5c4CCN3C[C@@H]2CC[C@@H]1O	-1	45*	39*	13	46*	7	32*	BSA TAMRA ctr=8;TCR-CD3 conf=5
COC(=O)c1ccccc1-c1c2ccc(=N)cc-2oc2cc(N)ccc12	5	136*	+	+	+	142*	183*	BSA TAMRA ctr=+;TCR-CD3 conf=+;Tn6 DDE ctr=53*;DDE Tn6 confirm=93*
O=[N+]([O-])c1cc2oc3c(c2c(C=NCc2ccccc2)c1O)CCCC3	3	43*	31*	-1	2	54*	31*
Cc1cccc(/N=C/c2sc3ccccc3c2O)n1	-3	-5	3	3	-16	.	.
Cc1cccc(/C=C/C(=O)c2cc(Br)ccc(=O)c2O)c1	3	57*	36*	0	1	59*	26
C/C(=N/NC(=O)c1ccc(-c2ccccc2)cc1)c1cc(O)cc(O)c1	5	-7	-2	-3	-3	.	.
COc1ccc2noc3c2c1C(=O)c1ccccc1-3	-6	63*	54*	52*	22*	45*	29	BSA TAMRA ctr=44*;TCR-CD3 conf=29*;Tn6 DDE ctr=53*;DDE Tn6 confirm=15
CCOc1cc(/C=C2\N=C(SC)SC2=O)cc([N+](=O)[O-])c1OC(C)=O	.	20	.	.	.	.	.
O=C(Nc1ccccc1)c1ccc2nc(-c3ccco3)c(-c3ccco3)nc2c1	1	59*	47*	-8	24*	-20	22

Bioassay records as filed in PubChem BioAssay.
